# Data reported in ChEMBL document CHEMBL4828738, “Design, synthesis and evaluation of novel 5-phenylthiophene derivatives as potent fungicidal of Candida albicans and antifungal reagents of fluconazole-resistant fungi” (Eur J Med Chem, 2021).
# Experiments:
# CYP2D6 = CYP2D6 (Homo sapiens, UniProt P10635); test: Inhibition of CYP2D6 in human liver Microsome using dextromethorphan as substrate preincubated for 10 mins followed by NADPH addition and further incubated for 10 mins as substrate by LC-MS/MS analysis relative to control; conditions: liver microsomes, probe dextromethorphan
# CYP2D6, sequence (P10635 whole entry): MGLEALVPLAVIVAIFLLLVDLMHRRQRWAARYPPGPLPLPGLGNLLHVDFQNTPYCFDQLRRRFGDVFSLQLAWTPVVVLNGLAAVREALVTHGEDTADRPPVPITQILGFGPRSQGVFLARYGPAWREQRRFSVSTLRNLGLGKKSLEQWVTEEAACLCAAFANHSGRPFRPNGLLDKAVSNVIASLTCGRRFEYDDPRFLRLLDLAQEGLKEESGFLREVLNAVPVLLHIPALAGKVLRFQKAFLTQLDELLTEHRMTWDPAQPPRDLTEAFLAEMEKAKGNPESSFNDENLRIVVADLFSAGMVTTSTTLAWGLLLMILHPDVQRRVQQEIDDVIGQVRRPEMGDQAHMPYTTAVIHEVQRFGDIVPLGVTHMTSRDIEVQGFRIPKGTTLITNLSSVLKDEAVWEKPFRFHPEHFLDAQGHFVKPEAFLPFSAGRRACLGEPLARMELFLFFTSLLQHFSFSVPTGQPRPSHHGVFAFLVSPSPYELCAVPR
# CYP2C9 = CYP2C9 (Homo sapiens, UniProt P11712); test: Inhibition of CYP2C9 in human liver Microsome using diclofenac as substrate preincubated for 10 mins followed by NADPH addition and further incubated for 10 mins as substrate by LC-MS/MS analysis relative to control; conditions: liver microsomes, probe diclofenac
# CYP2C9, sequence (P11712 whole entry): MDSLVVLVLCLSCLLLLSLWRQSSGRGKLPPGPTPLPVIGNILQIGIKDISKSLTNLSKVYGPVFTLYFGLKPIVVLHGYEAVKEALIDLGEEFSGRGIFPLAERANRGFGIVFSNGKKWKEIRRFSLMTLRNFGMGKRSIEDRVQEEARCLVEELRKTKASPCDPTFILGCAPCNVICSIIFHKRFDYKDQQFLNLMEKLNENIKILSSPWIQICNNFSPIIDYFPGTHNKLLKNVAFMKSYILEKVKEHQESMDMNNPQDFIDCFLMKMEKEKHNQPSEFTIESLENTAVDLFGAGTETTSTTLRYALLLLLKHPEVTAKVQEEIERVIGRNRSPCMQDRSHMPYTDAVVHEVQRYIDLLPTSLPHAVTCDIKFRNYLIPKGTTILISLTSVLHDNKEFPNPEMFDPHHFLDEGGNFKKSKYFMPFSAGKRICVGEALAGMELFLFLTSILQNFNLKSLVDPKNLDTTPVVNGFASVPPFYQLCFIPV
# Nakaseomyces glabratus = test: Antifungal activity against Candida glabrata assessed as fungal growth inhibition by CLSI protocol based method; format: functional
# Candida albicans [1] = test: Anti-biofilm activity in Candida albicans CPCC400616 assessed as inhibition of biofilm formation incubated for 18 hrs by XTT assay; format: functional
# Outline: (§1)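 C. albicans CPCC400616 suspension placed in wells at 37 °C. Non-adherent cells and medium were removed at 3, 6, 18 or 24 h and wells washed with PBS. Compounds were added at a range of concentrations in fresh RPMI 1640 and incubated a further 24 h at 37 °C. Biofilm metabolic activity was read by XTT reduction.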
# Candida albicans [2] = test: Antifungal activity against Candida albicans CPCC400616 assessed as fungal growth inhibition by CLSI protocol based method; format: functional
# Candida tropicalis = test: Antifungal activity against Candida tropicalis CGMCC 2.3739 assessed as fungal growth inhibition by CLSI protocol based method; format: functional
# THLE-2 = test: Cytotoxicity against human THLE-2 cells assessed as reduction in cell viability measured after 96 hrs by MTT assay; format: ADME, cell-based; conditions: THLE-2, 96 h
# MCF7 = test: Cytotoxicity against human MCF7 cells assessed as reduction in cell viability measured after 96 hrs by MTT assay; format: ADME, cell-based; conditions: MCF7, 96 h
# Candida albicans [3] = test: Fungicidal activity against Candida albicans ATCC SC5314 assessed as inhibition of visible fungal growth measured after 48 hrs; format: functional
# Candida albicans [4] = test: Anti-biofilm activity in Candida albicans CPCC400616 assessed as inhibition of biofilm formation incubated for 6 hrs by XTT assay; format: functional; outline: as §1
# Pichia kudriavzevii = test: Antifungal activity against Candida krusei GIM2.1 assessed as fungal growth inhibition by CLSI protocol based method; format: functional
# Candida albicans [5] = test: Anti-biofilm activity in Candida albicans CPCC400616 assessed as inhibition of biofilm formation incubated for 3 hrs by XTT assay; format: functional; outline: as §1
# Cryptococcus neoformans = test: Antifungal activity against Cryptococcus neoformans CGMCC2.3161 assessed as fungal growth inhibition by CLSI protocol based method; format: functional
# A549 = test: Cytotoxicity against human A549 cells assessed as reduction in cell viability measured after 96 hrs by MTT assay; format: ADME, cell-based; conditions: A549, 96 h
# Candida albicans [6] = test: Anti-biofilm activity in Candida albicans CPCC400616 assessed as inhibition of biofilm formation incubated for 24 hrs by XTT assay; format: functional; outline: as §1
# Candida parapsilosis = test: Antifungal activity against Candida parapsilosis GIM2.190 assessed as fungal growth inhibition by CLSI protocol based method; format: functional; conditions: Lodderomyces parapsilosis
# Candida albicans [7] = test: Antifungal activity against Candida albicans ATCC SC5314 assessed as fungal growth inhibition by CLSI protocol based method; format: functional
structure (smiles),measurement,setting,value
C=C[C@H]1C[N@@]2CC[C@H]1C[C@@H]2[C@@H](O)c1ccnc2ccc(OC)cc12 [QUINIDINE],inhibition at 10 min,CYP2D6,96.2%
Nc1ccc(S(=O)(=O)Nc2ccnn2-c2ccccc2)cc1 [SULFAPHENAZOLE],inhibition at 10 min,CYP2C9,84.5%
C[C@@H](c1ncncc1F)[C@](O)(Cn1cncn1)c1ccc(F)cc1F [VORICONAZOLE],MIC,Nakaseomyces glabratus,0.125 µg/mL
same,MBIC50,Candida albicans [1],>64 µg/mL
same,MIC,Candida albicans [2],0.125 µg/mL
same,MIC,Candida tropicalis,0.06 µg/mL
same,IC50,THLE-2,> 30 µM
same,IC50,MCF7,> 30 µM
same,MFC,Candida albicans [3],8 µg/mL
same,MBIC50,Candida albicans [4],32 µg/mL
same,MIC,Pichia kudriavzevii,0.125 µg/mL
same,MBIC50,Candida albicans [5],16 µg/mL
same,MIC,Cryptococcus neoformans,0.06 µg/mL
same,IC50,A549,> 30 µM
same,MBIC50,Candida albicans [6],>64 µg/mL
same,MIC,Candida parapsilosis,0.06 µg/mL
same,MIC,Candida albicans [7],0.06 µg/mL
